PvdQ inh – blocks Pseudomonas aeruginosa PvdQ acylase activity | 0.063% of 340,000 active | purified PvdQ acylase, fluorescence plate reader | inhibition, % at 10 µM; in the data active means inhibition above about 30%, passing the limit was not always enough; inconclusive means no clear call, values can overlap the other calls;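 further: 0% = vehicle neutral wells and 100% = reference inhibitor wells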
SR-BI uptake up – SR-BI HDL lipid transfer activation; CHO ldlA[mSR-BI] cells, DiI-HDL uptake fluorescence, 3 h; 100 = double the neutral-control signal; activation, % at 12.5 µM; 0.096% of 320,000 active;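 active means mean replicate activation of at least 60% and every replicate at or above 60%; inconclusive means mean or all-replicate condition met, but not both; inactive means mean below 60% and not all replicates reaching 60%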;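 further: 0% = median plate neutral-control signal and 100% = twice that signal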
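Material – SR-BI-overexpressing, LDLR-lacking CHO cells · Medium – BSA-supplemented, HEPES-buffered Ham's F12, pH 7.4 · Doses – single concentration · Times – compound with DiI-HDL co-incubation, 3 h at 37 °C · Measured by – bottom-read fluorescence, 550/595 nm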
RAD54 branch – inhibitors of human RAD54 branch migration; Q92698; RAD54 Holliday junction branch migration, FAM/BHQ fluorescence; inhibition, % at 10.4 µM; 0.14% of 360,000 active;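 active means mean normalized replicate activity at least 40 and at least half of replicates scoring 40 or more; inconclusive means only one of the two criteria met; inactive means mean below 40 and under half of replicates reaching 40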;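 further: 0% = median of neutral control wells and 100% = median of positive control wells; inhibitors cause a drop in the FAM fluorescence signal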
dFosB act-1 – mouse delta FosB homodimer activation. 0.99% of 340,000 active. purified delta FosB, TAMRA-CDK5 oligo fluorescence polarization; percent of positive-control signal above neutral wells. activation, % at 25 µM. AID 493131;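 active means mean activation above about 17%, with every replicate also reaching it, limit read from the data, passing the limit was not always enough; inconclusive means only one of the two conditions met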
Target sequence (P13346 whole entry, looked up): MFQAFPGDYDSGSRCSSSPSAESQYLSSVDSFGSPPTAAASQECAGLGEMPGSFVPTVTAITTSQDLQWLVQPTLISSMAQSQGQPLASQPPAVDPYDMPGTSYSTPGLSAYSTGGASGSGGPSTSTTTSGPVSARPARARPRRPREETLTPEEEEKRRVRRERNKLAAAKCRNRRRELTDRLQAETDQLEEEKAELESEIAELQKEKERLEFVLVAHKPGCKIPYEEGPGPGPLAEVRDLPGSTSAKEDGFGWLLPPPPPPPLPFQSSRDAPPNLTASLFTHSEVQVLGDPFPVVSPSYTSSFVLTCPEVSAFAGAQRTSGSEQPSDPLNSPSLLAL
S100A4 inh HTS – S100A4-myosin IIA interaction inhibition; S100A4/TAMRA-MyoIIA peptide fluorescence polarization; inhibition, % at 10.7 µM; 0.14% of 360,000 active; AID 652163;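 active means mean inhibition of at least 70% across replicates, with every replicate also reaching that level; inconclusive means mean inhibition reaches 70% but some replicates fall short; inactive means mean inhibition below 70%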
Target sequence (P26447 whole entry, looked up): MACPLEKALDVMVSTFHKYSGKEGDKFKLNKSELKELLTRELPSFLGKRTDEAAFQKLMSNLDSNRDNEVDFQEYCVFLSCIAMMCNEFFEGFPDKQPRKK
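Test system: S100A4 monomer protein; Medium: HEPES pH 7.2 with CaCl2, KCl, NaCl, DTT, Triton; Probe or stimulus: TAMRA-labelled myosin IIA heavy-chain peptide probe, 5 nM; Doses: one dose per compound; Times: polarization read 5 min after assay mix addition, stable 5–60 min; Benchmarks: neutral control DMSO, positive control TFP.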
SR-BI DiI inh – inhibitors of mouse SR-BI mediated HDL lipid uptake | Q61009 | 0.96% of 320,000 active | ldlA[mSR-BI] CHO cells, DiI-HDL uptake fluorescence, 3 h | inhibition, % at 12.5 µM | AID 488896;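 active means mean replicate inhibition of at least 70% and a set share of replicates each scoring 70 or more; inconclusive means meets just one of the two criteria; inactive means fails both criteria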;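 further: 0% = median of neutral control wells and 100% = median of positive control wells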
dFosB act-2 – enhances mouse delta FosB homodimer binding to DNA. 2,400 tested, under 10 active. purified delta FosB, TAMRA-CDK5 oligo fluorescence polarization; normalised: neutral wells 0, positive control 100. AID 588690. shares compounds with dFosB act-1. activation, % at 24.9 µM;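 active means highest replicate activation at or above 34% and every replicate reaching that threshold; inconclusive means meets only one of the two criteria; inactive means meets neither criterion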;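 further: higher polarization means more probe DNA bound by delta FosB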
Numbers without * were called inactive; ? = inconclusive; . = no result shown. In the library only some 1.6% were active in any assay of this set; here they are far more common.

SMILES	PvdQ inh	SR-BI uptake up	RAD54 branch	dFosB act-1	S100A4 inh HTS	SR-BI DiI inh	dFosB act-2
CC1Nc2ncnc(N3CCc4ccccc4C3)c2N(Cc2ccc(Br)cc2)C1=O (stereo unspecified)	-5.9	11.7	1.1	51.0*	-6.8	-11.7	-1.3
CCc1ccc2c(c1)C(c1ccc(N3CCOCC3)cc1)=NNC(c1ccncc1)=N2	-1.6	17.9	.	-8.4	-23.3	-17.9	.
COc1ccc(S(=O)(=O)Nc2ccc3c(c2)C(=O)N(C)C[C@H](OC)[C@@H](C)CN[C@@H](C)CO3)cc1	.	.	-0.6	.	-30.1	.	.
Cc1cccc(C)c1NC(=O)CSc1nc(C2CC2)nc2ccccc12	-5.6	.	-10.5	20.3*	4.1	.	5.4
CCOc1ccc(/C=N/N2C(=O)C(CC(=O)Nc3ccc(F)cc3F)SC2=NC)cc1OC (stereo unspecified)	-8.7	-17.0	-0.8	25.7*	-4.8	17.0	-0.3
Cc1ccc(CNC(=O)c2ccc(N3CCC4(CC3)CC(c3cccc(Br)c3)=NO4)c(NC(=O)c3c(Cl)cccc3Cl)c2)cc1	-8.6	-4.7	2.1	24.1*	-0.9	4.7	0.8
Cc1cccc2nc(-c3cccc(NC(=O)Cc4ccccc4)c3)cn12	8.7	-35.6	4.1	-8.5	-8.8	35.6	.
O=C(c1ccncc1)N1CC2(C1)[C@H](c1ccccc1)[C@H](CO)N2Cc1ccccn1	.	.	.	.	3.6	.	.
Cc1ccc(C(=O)NC(NC(=O)c2ccc(C)cc2)C(Cl)Cl)cc1	-6.0	-16.3	1.0	24.4*	.	16.3	1.4
COc1ccc(S(=O)(=O)N[C@H]2CC[C@@H](CC(=O)O)O[C@H]2CO)cc1	.	.	-1.8	.	-1.4	.	.
NC(N)=NC(=O)c1nc(Cl)c(N2CCCCCC2)nc1N	1.8	-24.9	16.5	26.5*	5.3	24.9	5.4
COc1ccc(/C=C2\SC(=O)N(CCC(=O)Nc3ccc(S(=O)(=O)Nc4nccs4)cc3)C2=O)cc1	-12.4	-14.6	.	86.0*	.	14.6	3.0
Cc1ccc([C@@H]2[C@@H]3C(=O)N(c4ccccc4)C(=O)[C@@H]3[C@]3(C)C(=O)N(Cc4ccccc4)CC(=O)N23)o1	15.4	-2.2	8.2	12.1	-9.2	2.2	.
C[C@H](CO)N1C[C@H](C)[C@@H](CN(C)C(=O)C2CCCCC2)Oc2cc(-c3cncnc3)ccc2S1(=O)=O	.	.	-1.8	.	-2.2	.	.
C[C@@H]1CCCCO[C@H](CN(C)CC2CCCCC2)[C@H](C)CN([C@H](C)CO)C(=O)c2cc(NS(=O)(=O)c3cccs3)ccc2O1	.	.	-5.5	.	-2.9	.	.
CCOc1ccc(NC(=O)NCCCn2c(C)nc3cc(C)c(C)cc32)cc1	6.8	17.6	.	5.9	.	-17.6	.
O=C(Nc1cc(Br)ccc1O)c1cc(-c2ccc3c(c2)OCO3)on1	-11.8	10.1	7.5	76.6*	9.8	-10.1	1.0
COc1ccc2cc3c(N)nn(C(=O)c4cccc(F)c4)c3nc2c1	1.5	.	.	50.9*	-1.2	.	-2.3
